This sample holds only a part of the variants without activity.
B1: tRNA (parent)
chain: GUUCCGUUGGCGUAAUGGUAACGCGUCUCCCUCCUAAGGAGAAGACUGCGGGUUCGAGUCCCGUACGGAACG

Variants of: B1
Assay: yeast fitness relative to wild type (ratio to wild type); higher = fitter; tRNA-Arg(CCU), competitive growth, 37 C, YPD
Summary of the method: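 Changes in genotype frequencies gave Darwinian fitness relative to wild type. Frequencies were read by 100-nucleotide paired-end sequencing of gene amplicons before and after pooled Saccharomyces cerevisiae strains, carrying tRNA-Arg(CCU) gene variants at the native locus, were competed in YPD at 37°C for 24 hours in six replicates. A genotype was kept only with ≥ 100 starting reads, and estimates < 0.5 were set to 0.5.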

C27G A42U U53C and U28G C46A C61G cannot be ordered by yeast fitness: at most 0.5 for the first, at most 0.5 for the second.

Compared with C4A C49G G63C, G17C A20U U54A C61U is lower in yeast fitness: 0.9 for the first, 0.546 for the second.

A42G C61G C66U and C11G A37C A45U G68C cannot be ordered by yeast fitness: at most 0.5 for the first, at most 0.5 for the second.

C4G G17A G41C G58A and A14U A40U U54A C55U U64C cannot be ordered by yeast fitness: at most 0.5 for the first, at most 0.5 for the second.

Compared with G6C C49G, C30A G38C is higher in yeast fitness: 0.776 for the first, 0.851 for the second.

Going from A43G G58C to G6C A42G A70U, the yeast fitness falls from 0.855 to 0.548.

Going from G6A A20C U28A C31A C33U A37C G50A A65U to U3A G9C C46G, the yeast fitness rises from at most 0.5 to 0.533.

Going from C5G C30G to G23A C46U A65C, the yeast fitness rises from 0.523 to 0.54.

Compared with U2C U8A G17C G38A C61A, C30G C33A A36U A65C is higher in yeast fitness: at most 0.5 for the first, 0.535 for the second.

Compared with G10C C33A, A20C U35C G51C A57G C60G A70U is lower in yeast fitness: 0.506 for the first, at most 0.5 for the second.

Compared with A37U A70U, C30A U35C U59C G63A is lower in yeast fitness: 0.655 for the first, 0.584 for the second.

First: G41A C49U G63A
Second: A20G A21U A42C
The yeast fitness of the first is higher: 0.678 for the first, 0.547 for the second.

First: G39A C46A C60G C61U
Second: C4G A45G U54A
The yeast fitness of the first is higher: 0.512 for the first, at most 0.5 for the second.

Going from C11A U53C to U16G C22A C62A, the yeast fitness falls from 0.556 to at most 0.5.

A14G C29U A37G A65G and G10C U16G C31A U32G C66A cannot be ordered by yeast fitness: at most 0.5 for the first, at most 0.5 for the second.

Compared with C4A G12C U19C C24G A43U C61A, G10A U19A G44C G67C is higher in yeast fitness: 0.502 for the first, 0.52 for the second.

Compared with G10A C27U C33U A43U U54C G68C, C5U C31A A40G is higher in yeast fitness: at most 0.5 for the first, 0.743 for the second.

Compared with A45C G67U, C5U C31A C34U A43G is lower in yeast fitness: 0.874 for the first, 0.77 for the second.

Compared with U13G C61A C66A, U59A G63A is higher in yeast fitness: at most 0.5 for the first, 0.872 for the second.

Compared with C5G C29U A42C C55U, U26C C30G C34U C49U is higher in yeast fitness: at most 0.5 for the first, 0.51 for the second.

First: C4G U16A G63A
Second: C5G C24G
The yeast fitness of the first is lower: 0.534 for the first, 0.604 for the second.

C4G C29U A43G U53G G63A and G41C G63C A65U cannot be ordered by yeast fitness: at most 0.5 for the first, at most 0.5 for the second.

C11A C27G C62U G68A and U8C C29G C30U C46U G48A cannot be ordered by yeast fitness: at most 0.5 for the first, at most 0.5 for the second.

C5G C11A A40C U64C and U3C A40U A45U G52A cannot be ordered by yeast fitness: at most 0.5 for the first, at most 0.5 for the second.

Going from G12A G25A C62G to U2A A20G G67A, the yeast fitness rises from at most 0.5 to 0.584.

C11G A14U U59G and G6A C24G U35A C46U G51C C55U A65C cannot be ordered by yeast fitness: at most 0.5 for the first, at most 0.5 for the second.

First: C31G A42C C55U G68A
Second: C4G C24A C46U A70G
The yeast fitness of the first is higher: 0.542 for the first, at most 0.5 for the second.

U2C C31G G56A U59A and G6C C11G A14U C22U G44A C55A G63A cannot be ordered by yeast fitness: at most 0.5 for the first, at most 0.5 for the second.

Compared with G9C C29U A70C, U3A G23A A70G is higher in yeast fitness: at most 0.5 for the first, 0.561 for the second.

U26A U32C U53A and G17C U28G G48A A69C cannot be ordered by yeast fitness: at most 0.5 for the first, at most 0.5 for the second.

Compared with C11U G12A G51C C62U, A21C C27U A57G C62U is higher in yeast fitness: at most 0.5 for the first, 0.507 for the second.

C4G G51C U64A and C31U U35C A40G A65U cannot be ordered by yeast fitness: at most 0.5 for the first, at most 0.5 for the second.

Going from G9A A69U to C5A G12A C33U, the yeast fitness falls from 1.04 to at most 0.5.

Compared with C5G G25A, C5U G9A G10C G25A C33G G39A is lower in yeast fitness: 0.981 for the first, at most 0.5 for the second.

C11G C22G A45C and U7A A14U U16C A42U cannot be ordered by yeast fitness: at most 0.5 for the first, at most 0.5 for the second.

Going from C31G G44C G52C C60G to U13C U47C, the yeast fitness rises from at most 0.5 to 0.905.

Compared with A57U G68C, G12A U13G G67A is lower in yeast fitness: 0.652 for the first, at most 0.5 for the second.

U53A G56C and U2A G9A A37C A42C C61G cannot be ordered by yeast fitness: at most 0.5 for the first, at most 0.5 for the second.

Going from G17A C29G A45G C61U to C22U G52C, the yeast fitness rises from at most 0.5 to 0.537.

Going from G39A A45C A69C to C11U C66G A69U, the yeast fitness falls from 0.804 to 0.555.

Compared with G18A C29U C31A, U16C C31A C34U A69C is lower in yeast fitness: 0.575 for the first, at most 0.5 for the second.

Compared with C5G A20G A36C A70C, C5U C27A C33G A45C G50C G58A is higher in yeast fitness: at most 0.5 for the first, 0.514 for the second.

Compared with G17C G48A, G9A U16A A42C U53C C62A is lower in yeast fitness: 0.685 for the first, at most 0.5 for the second.

First: A21G A36G A42U
Second: C5A C33A G39C G51C C62U A69C
The yeast fitness of the first is higher: 0.75 for the first, at most 0.5 for the second.

First: C11A C27U C30A A43C C60U
Second: C4G G17C A20U A37C
The yeast fitness of the first is lower: at most 0.5 for the first, 0.717 for the second.

Compared with U3C U13A, G10U G48A A70U is lower in yeast fitness: 0.983 for the first, 0.649 for the second.

Compared with U26A C30A, A15U C22G C31U is lower in yeast fitness: 0.768 for the first, 0.536 for the second.

A14C A40U C55G C61U C66U and C24U C29G C31U U64A cannot be ordered by yeast fitness: at most 0.5 for the first, at most 0.5 for the second.

Going from A36G A42G to G12C C46A G68U, the yeast fitness falls from 0.797 to at most 0.5.

Going from C5G C66A to C4U A37C G41C, the yeast fitness falls from 0.703 to 0.577.

First: G39C C46U
Second: G18C G52C C60U
The yeast fitness of the first is higher: 0.98 for the first, 0.591 for the second.

Compared with U8A A43G, A20G C29G G68A is lower in yeast fitness: 0.742 for the first, at most 0.5 for the second.

Going from G17A A70G to G25A A40G, the yeast fitness rises from 0.866 to 0.972.

U8G G48A C49G and C34G A45U G50C A57C cannot be ordered by yeast fitness: at most 0.5 for the first, at most 0.5 for the second.

First: C11A A43G A69U
Second: U3A G12C A21C A36C C49U A70U
The yeast fitness of the first is higher: 0.582 for the first, at most 0.5 for the second.

C4U G12A U19C U26A and G10C C55U cannot be ordered by yeast fitness: at most 0.5 for the first, at most 0.5 for the second.

First: G17A C61G
Second: A37G G44A A70C
The yeast fitness of the first is lower: 0.573 for the first, 0.859 for the second.

First: A37C A45C
Second: C30A G58C G68A
The yeast fitness of the first is higher: 0.758 for the first, at most 0.5 for the second.

C11U A45C G52C C61U and U26C A43U G50A G68A cannot be ordered by yeast fitness: at most 0.5 for the first, at most 0.5 for the second.

First: C4A A36C
Second: C27G U54C
The yeast fitness of the first is higher: 0.686 for the first, at most 0.5 for the second.

U3C C5G A20G G63C C66G and U7G A21C U59A cannot be ordered by yeast fitness: at most 0.5 for the first, at most 0.5 for the second.

First: C4U A15C C30G C49U A69C A70G
Second: C4G C5A
The yeast fitness of the first is lower: at most 0.5 for the first, 0.765 for the second.

U7C C29A A65G and C5G U16A U19G A20C C27U C29U C30U A70G cannot be ordered by yeast fitness: at most 0.5 for the first, at most 0.5 for the second.

C11A C30U A45C and C5A G52A G58C cannot be ordered by yeast fitness: at most 0.5 for the first, at most 0.5 for the second.

G6A C11A U53C and U28A A40U C61A G68A cannot be ordered by yeast fitness: at most 0.5 for the first, at most 0.5 for the second.

Compared with A14C C46G C60G, C11U C29U is higher in yeast fitness: at most 0.5 for the first, 0.738 for the second.

G6C G39C G52A U53A and C29G C33U C66U cannot be ordered by yeast fitness: at most 0.5 for the first, at most 0.5 for the second.

Going from U8A G10U C22U A37G to A20C A21G G50C A65C, the yeast fitness falls from 0.511 to at most 0.5.

First: A21C A43U G50A G52U A69C
Second: A14G C55A A57U G58C A69U
The yeast fitness of the first is higher: 0.554 for the first, at most 0.5 for the second.

Going from G12C U16A C60G C61U G68A to G39A G67A, the yeast fitness rises from at most 0.5 to 0.769.

Going from C5A U7G C29G C33U G44C A69C to U8A C31G, the yeast fitness rises from at most 0.5 to 0.679.

G9A A14U C46G C55U A69C and U7A A42G G52C G56A cannot be ordered by yeast fitness: at most 0.5 for the first, at most 0.5 for the second.

First: U2A A15U C22A A45G C46A U53C
Second: U2A U16G C49G
The yeast fitness of the first is lower: 0.589 for the first, 0.705 for the second.

First: A14U C46U G48C G63A G68A
Second: G39C G58A
The yeast fitness of the first is lower: at most 0.5 for the first, 0.876 for the second.

Compared with C33A A65G A69C, G23C C24U C46U U47C is higher in yeast fitness: at most 0.5 for the first, 0.684 for the second.

Compared with C30G A40U C46U A69G, U7G C34A is higher in yeast fitness: at most 0.5 for the first, 0.757 for the second.

Going from C29U A69U to U7A C24U U47C, the yeast fitness falls from 0.868 to 0.566.

Compared with U19G U47C C66U, C5U U7A U35A A36U A45U is lower in yeast fitness: 0.786 for the first, at most 0.5 for the second.

Going from G12A C27U C30G G68U to G56A A70U, the yeast fitness rises from at most 0.5 to 0.918.

Going from U59C to U7C U16G C29U C31A C46U, the yeast fitness falls from 1 to 0.566.

Going from G18A A21U C49A C60G A70U to G38C G56U, the yeast fitness rises from at most 0.5 to 0.633.

Compared with U28G C49U A69U, G9C C33U is lower in yeast fitness: 0.804 for the first, 0.536 for the second.

First: G17A C55U
Second: C33U C66U
The yeast fitness of the first is higher: 0.681 for the first, 0.651 for the second.

U16C G58A U59C showed a yeast fitness of 0.555.
